HSF1 activator = increases HSF-1 driven luciferase reporter signal; AID 504408; activation, % at 9 µM; actives 1.7% (n = 300,000); NIH3T3-HGL HSF-1 luciferase reporter, MG132, 8 h; 100% = twice DMSO control signal;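 active = mean replicate activation of at least 50% with a set share of replicates each reaching 50%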;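 also: 0% = median of the neutral control wells and 100% = twice that signal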
CHT inh = inhibits the human high affinity choline transporter | Q9GZV3 | CHT-expressing cells, membrane potential dye, choline response; active compounds read low | B-score at 10 µM | actives 0.86% (n = 310,000);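 active = B-score over 3 SD under the library average, and starting fluorescence ratio not unusually high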;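 also: choline stimulus applied at its EC90 after an EC20 pre-addition; B-score computed on integrated fluorescence ratio after choline addition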
Target sequence (Q9GZV3 whole entry, looked up): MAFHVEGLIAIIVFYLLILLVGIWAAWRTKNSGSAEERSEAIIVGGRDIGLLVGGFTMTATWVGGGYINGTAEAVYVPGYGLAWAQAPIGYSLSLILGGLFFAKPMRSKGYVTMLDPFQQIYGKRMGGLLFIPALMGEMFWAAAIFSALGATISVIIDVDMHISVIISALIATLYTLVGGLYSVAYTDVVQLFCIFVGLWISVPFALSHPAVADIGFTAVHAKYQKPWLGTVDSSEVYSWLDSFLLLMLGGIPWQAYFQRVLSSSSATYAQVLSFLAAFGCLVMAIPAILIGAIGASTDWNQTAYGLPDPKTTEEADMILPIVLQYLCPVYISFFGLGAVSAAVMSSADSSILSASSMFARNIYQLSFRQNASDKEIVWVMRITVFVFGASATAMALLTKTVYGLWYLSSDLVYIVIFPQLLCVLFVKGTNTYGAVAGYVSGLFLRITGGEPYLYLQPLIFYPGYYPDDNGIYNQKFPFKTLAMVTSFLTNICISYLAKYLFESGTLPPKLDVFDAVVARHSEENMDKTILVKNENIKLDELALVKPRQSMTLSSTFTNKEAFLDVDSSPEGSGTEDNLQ
Hep lipid drop = hepatic lipid droplet formation modulation; AML12 mouse hepatocytes, oleate lipid droplets, BODIPY imaging; inhibition, % at 6.5 µM; actives 0.4% (n = 240,000); AID 1656;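 active = lipid droplet intensity inhibited by at least 50%, with more than 500 cells counted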
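Test system: AML12 mouse liver cells; schedule: overnight exposure; technique: high-content imaging of BODIPY-stained droplets and DAPI nuclei; read-out: % inhibition of corrected integrated BODIPY droplet signal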
HSF1 inh = HSF1 inhibition | activity change, negative = inhibition, % at 7.5 µM (by protocol) | actives 0.77% (n = 300,000) | NIH3T3-HGL HSE-luciferase, MG132-induced, luminescence 8 h; active compounds read low;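 active = more than half of replicate wells show activity change below -50%, luminescence cut by over half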;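 also: luciferase reports HSF-1 transcriptional activity via heat shock element; 0% = median of DMSO wells and -100% = zero luminescence signal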
CHT allo act = human CHT allosteric activation; CHT-expressing cells, membrane potential dye, choline EC20; active compounds read high; LV-AA mutant CHT in HEK293 cells; B-score at 10 µM; actives 0.49% (n = 310,000);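 active = initial fluorescence not abnormally high and integrated response B-score, plate-corrected, over 3 SD above library mean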
PHOSPHO1 block = PHOSPHO1 (human) inhibition; Q8TCT1; recombinant PHOSPHO1, absorbance phosphatase assay; inhibition, % at 13.3 µM; actives 1.1% (n = 290,000); in the data active = inhibition above about 60%
Lipid drop inh = hepatic lipid droplet formation inhibition, confirmed; inhibition, % at 5.2 µM; AML12 mouse hepatocytes, BODIPY lipid droplet imaging; droplets induced with 100 µM oleic acid; actives 65% (n = 870); shares compounds with Hep lipid drop;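 active = inhibition of lipid droplet metric at least 50%, with more than 300 cells in each of four replicates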;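 also: plate controls were DMSO with oleic acid for no effect and 5 µM Triacsin-C for full effect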
AML12 cytotox = toxic to AML12 mouse hepatocytes in counter-screen; z-score at 5 µM; DAPI nuclear morphology cytotoxicity imaging; active compounds read high; cells fed 100 µM oleate overnight; AID 463200; shares compounds with Hep lipid drop; actives 3% (n = 870); in the data active = z-score above about 6.3;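 also: compound exposure lasted overnight at 37 °C before fixation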
AML12 tox ATP = AML12 hepatocyte cytotoxicity, confirmed; 530 tested, under 10 active; AML12 mouse hepatocyte viability, ATP luminescence; cells loaded with 100 µM oleic acid; AID 463219; cytotoxicity, % at 50 µM; shares compounds with Hep lipid drop;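 active = cytotoxicity above 50% in each of four replicates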;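 also: compound exposure lasted overnight at 37 °C before the ATP read; 0% = DMSO-treated cells and 100% = wells with no cells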
* hit, by the source's call. Hits are enriched below; roughly 4.9% of the tested compounds scored in any of these assays.

How did O=C(Nc1ccc(N2CCCC2)cc1)c1ccccc1[N+](=O)[O-] do in these assays?
HSF1 activator: 12; CHT inh: inactive; Hep lipid drop: 6; HSF1 inh: 12; CHT allo act: inactive; PHOSPHO1 block: 3

What do the screens show for `COc1cccc(N=Nc2ccc3ccccc3c2O)c1`?
HSF1 activator: -70; CHT inh: inactive; Hep lipid drop: 75*; HSF1 inh: -62*; CHT allo act: inactive; PHOSPHO1 block: 39; Lipid drop inh: 70; AML12 cytotox: -0.23; AML12 tox ATP: 61*

Results for O=C(O)c1ccc(C2SCC(=O)N2Cc2ccccc2)cc1 (configuration not stated) ?
CHT inh: inactive; Hep lipid drop: 12; CHT allo act: inactive; PHOSPHO1 block: 4

What do the screens show for `COc1nccnc1NS(=O)(=O)c1ccc(NCc2cc(Br)ccc2O)cc1`?
HSF1 activator: 16; CHT inh: inactive; Hep lipid drop: 64*; HSF1 inh: 20; CHT allo act: inactive; PHOSPHO1 block: 32; Lipid drop inh: 15; AML12 cytotox: -0.0013

How did c1cc[n+](CCC[n+]2ccccc2)cc1 do in these assays?
HSF1 activator: 0; CHT inh: inactive; Hep lipid drop: 56*; HSF1 inh: -4; CHT allo act: inactive; PHOSPHO1 block: 22; Lipid drop inh: 35; AML12 cytotox: -0.4

What do the screens show for `c1ccc2c(c1)CCCC2C1=NCCN1` (configuration not stated)?
HSF1 activator: 9; CHT inh: inactive; Hep lipid drop: 53*; HSF1 inh: 4; CHT allo act: inactive; PHOSPHO1 block: -6; Lipid drop inh: 21; AML12 cytotox: -0.056

Results for O=Cc1coc2ccc3ccccc3c2c1=O ?
HSF1 activator: 20; CHT inh: inactive; Hep lipid drop: -7; HSF1 inh: 12; CHT allo act: inactive; PHOSPHO1 block: 8

What do the screens show for `Cc1ccc(N2CC(C(=O)NCCN3CCOCC3)CC2=O)cc1C` (configuration not stated)?
HSF1 activator: -8; CHT inh: inactive; Hep lipid drop: 9; HSF1 inh: -5; CHT allo act: inactive; PHOSPHO1 block: 32

How did O=C(CC1C(=O)NCCN1C(=O)Nc1ccccc1)Nc1cccc(Cl)c1 (configuration not stated) do in these assays?
HSF1 activator: -1; CHT inh: inactive; Hep lipid drop: 19; HSF1 inh: -4; CHT allo act: inactive; PHOSPHO1 block: 28

Results for C#CCOCCOCCOCCNc1nc(N2CCN(C(=O)[C@H]([C@@H](C)CC)n3cc([C@@H](N)CO)nn3)CC2)nc(N2CCN(C(=O)[C@H](CCCCN)n3cc([C@@H](N)CC(C)C)nn3)CC2)n1 ?
HSF1 activator: 9; CHT inh: inactive; Hep lipid drop: -2; HSF1 inh: -4; CHT allo act: inactive; PHOSPHO1 block: 36

How did CC1CCCN(C(=O)c2ccc3c(c2NCCO)C(=O)c2ccccc2C3=O)C1 (configuration not stated) do in these assays?
HSF1 activator: -9; CHT inh: -5.4*; Hep lipid drop: 54*; HSF1 inh: 1; CHT allo act: inactive; PHOSPHO1 block: 16; Lipid drop inh: 105*; AML12 cytotox: -0.19; AML12 tox ATP: 33

How did COc1ccc(NC(=S)N(CCCN2CCCC(C)C2)Cc2cccs2)cc1 (configuration not stated) do in these assays?
HSF1 activator: -6; CHT inh: inactive; Hep lipid drop: 4; HSF1 inh: -2; CHT allo act: inactive; PHOSPHO1 block: 37

Results for O=C(Nc1ccc(C(=O)Oc2ccccc2)c(O)c1)c1ccco1 ?
HSF1 activator: 38; CHT inh: inactive; Hep lipid drop: 8; HSF1 inh: 25; CHT allo act: inactive; PHOSPHO1 block: 19

Results for Oc1ccc(N=Nc2cccc(C(F)(F)F)c2)cc1C=Nc1ccc(N2CCOCC2)cc1 ?
HSF1 activator: 24; CHT inh: inactive; Hep lipid drop: 58*; HSF1 inh: -3; CHT allo act: inactive; PHOSPHO1 block: -1; Lipid drop inh: 41; AML12 cytotox: -0.23

Results for COc1ccc2c(c1OC)C(=O)OC2Nc1ncc(Br)cc1Br (configuration not stated) ?
HSF1 activator: 4; CHT inh: inactive; Hep lipid drop: 0; HSF1 inh: -3; CHT allo act: inactive; PHOSPHO1 block: 5

Results for Cn1c(=O)n(C)c2cc(/C=N/NC(=O)c3ccncc3)ccc21 ?
HSF1 activator: -4; CHT inh: inactive; Hep lipid drop: 0; HSF1 inh: -6; CHT allo act: inactive; PHOSPHO1 block: -14

How did COc1cccc(-n2c(COc3ccccc3C)nnc2SCC(=O)O)c1 do in these assays?
HSF1 activator: -6; CHT inh: inactive; HSF1 inh: -6; CHT allo act: inactive; PHOSPHO1 block: 18

Results for CCN1C(=S)N[C@@H](c2cccc(F)c2)C(C(=O)OC)=C1C ?
HSF1 activator: 10; CHT inh: inactive; Hep lipid drop: -10; HSF1 inh: -3; CHT allo act: inactive; PHOSPHO1 block: -7

How did NC(=O)CC(NC(=O)Cc1cccc2ccccc12)c1ccc(N2CCN(c3ccc(F)cc3)CC2)c([N+](=O)[O-])c1 (configuration not stated) do in these assays?
HSF1 activator: -2; CHT inh: inactive; Hep lipid drop: 53*; HSF1 inh: 9; CHT allo act: inactive; PHOSPHO1 block: 30; Lipid drop inh: 18; AML12 cytotox: -0.64

Results for COc1ccc(CC(=O)Nn2c(-c3ccccc3)nc3ccccc3c2=O)cc1 ?
HSF1 activator: -5; CHT inh: inactive; Hep lipid drop: 56*; HSF1 inh: -2; CHT allo act: inactive; PHOSPHO1 block: 0; Lipid drop inh: 91*; AML12 cytotox: -0.43

How did CCn1nc(NC(=O)c2ccccn2)c2cc3cccc(C)c3nc21 do in these assays?
HSF1 activator: 23; CHT inh: inactive; HSF1 inh: 2; CHT allo act: inactive; PHOSPHO1 block: 3

How did Cc1cc(N2CCOCC2)n2nc(C)c(-c3ccccc3)c2n1 do in these assays?
CHT inh: inactive; CHT allo act: inactive; PHOSPHO1 block: -20

Screens (PubChem)
